ADAM10 inh = human ADAM10 inhibitors, primary screen, biochemical, QFRET, HTS; inhibition, % at 7 µM; recombinant ADAM10, EDANS/DABCYL FRET peptide cleavage, 3 h; hit rate 0.62% among 370,000; Disintegrin and metalloproteinase domain-containing protein 10 (Homo sapiens), O14672;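 active = inhibition above a per-campaign cutoff equal to the mean of compounds falling between control-based bounds plus 3 SD, cut at about 20% in these data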;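 note: 0% = DMSO wells while the 100% control is not disclosed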
SENP1 FRET inh = human SENP1 catalytic domain inhibitors, primary screen, biochemical, FRET, uHTS | hit rate 0.21% among 360,000 | recombinant SENP1 catalytic domain, CyPet-SUMO1-YPet FRET cleavage | AID 624204, 2012 | Sentrin-specific protease 1 (Homo sapiens), Q9P0U3 | inhibition, % at 10 µM;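 active = inhibition at least 30% at 10 µM, raw YFP signal under a set limit, fluorescence ratio 0.5 to 1.5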;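 note: 0% = enzyme with DMSO and 100% = no enzyme wells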
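Compound: 10 µM single point, 0.5% DMSO; Test system: hSENP1 catalytic domain, recombinant; Timing: 50 min reaction at room temperature; Technique: FRET, CFP and YFP emission; Control set: no-enzyme wells low, DMSO-plus-enzyme wells high control.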
FAS TE block = FAS thioesterase domain inhibitors, primary screen, biochemical, fluorescence intensity, uHTS. inhibition, % at 15 µM. recombinant FAS-TE, OMFH fluorogenic substrate, fluorescence endpoint. hit rate 0.67% among 360,000. AID 602261, 2012. Fatty acid synthase (Homo sapiens), P49327;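 active = compounds whose normalised, plate-corrected inhibition of enzyme fluorescence in the single-dose primary screen is 50% or more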;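 note: 0% = DMSO with enzyme and 100% = substrate without enzyme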
ADAM17 inh = ADAM17 inhibitors, primary screen, biochemical, QFRET | Disintegrin and metalloproteinase domain-containing protein 17 (Homo sapiens), P78536 | recombinant ADAM17, EDANS/DABCYL FRET peptide cleavage | inhibition, % at 6.95 µM | hit rate 0.83% among 370,000 | AID 720648, 2013;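 active = inhibition above the mean of compounds lying between control limits plus 3 SD, set per campaign, cut at about 8.5% in these data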;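 note: 0% = DMSO-only wells as the low control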
FAS-TE conf = FAS thioesterase domain inhibitors, confirmation, biochemical, fluorescence intensity, single concentration | recombinant FAS-TE, OMFH fluorogenic substrate | shares compounds with FAS TE block | hit rate 45% among 2,300 | inhibition, % at 15 µM;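 active = compounds inhibiting the enzyme by at least 50% at 15 µM in any one of the replicates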;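 note: 0% = enzyme with DMSO only and 100% = wells lacking enzyme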
* hit, by the source's call; . = not tested or not shown. Sampled rows, rich in hits. Any-hit rate of the full collection: about 1.9%.

SMILES | ADAM10 inh | SENP1 FRET inh | FAS TE block | ADAM17 inh | FAS-TE conf
CCC(=O)OCCNc1cc(Sc2nc3ccccc3s2)c2nonc2c1[N+](=O)[O-] | 9 | -14 | 83* | 2 | 11
CCCNC(=O)c1ccc(C2SCC(=O)N2Cc2ccccc2)cc1 (configuration not stated) | -1 | 1 | -3 | -2 | .
C[C@H]1[C@@H](OC(=O)NCCc2c[nH]c3ccccc23)CC[C@@]23CCCN2C(=O)CCC[C@@H]13 | -1 | . | . | 1 | .
CC1(C(=O)Nc2ccc3c(c2)OCO3)CCN1C(=O)C1CCCCC1 (configuration not stated) | 9 | 1 | 2 | 5 | .
Cc1ccc2c(c1)C(c1ccccc1)N(C(=O)c1cccc([N+](=O)[O-])c1)CC(=O)N2 (configuration not stated) | -3 | 2 | 78* | -2 | 87*
CN(CCc1ccccc1)C(=O)c1ccc(NC(=O)Cc2ccc(NC(=O)C3CCCN(S(=O)(=O)c4cccc([N+](=O)[O-])c4)C3)cc2)cc1 (configuration not stated) | -8 | 2 | 72* | -6 | 22
CCOC(=O)CNC(=O)CSc1nnc(-c2cccs2)o1 | -4 | . | . | 1 | .
CCOc1cc(/C=C2/SC(=S)N(CC(=O)O)C2=O)ccc1OC(=O)c1cccs1 | 8 | 2 | -1 | -1 | .
O=C(CN(C(=O)c1cccc([N+](=O)[O-])c1)C1CCCCC1)Nc1ccc(Cl)c([N+](=O)[O-])c1 | 5 | 1 | 81* | -2 | 26
COc1ccc([C@@H]2[C@@H]3C(=O)N(C(C)(C)C)C(=O)[C@@H]3[C@]3(Cc4ccc(Cl)cc4)C(=O)N(c4cccc(F)c4)C(=O)N23)cc1 | 2 | 3 | 72* | 0 | 31
CCN(CC)S(=O)(=O)c1ccc(-n2cnc3cc(C)c(C)cc32)nc1 | 6 | 2 | 57* | 0 | 61*
Cc1ccc([N+](=O)[O-])cc1NC(=O)CN(C1CCCCC1)S(=O)(=O)c1ccc(Cl)cc1 | 19 | 1 | 54* | 3 | 19
Cc1cc(C)c(C#N)c(N2CCN(Cc3ccc4c(c3)OCO4)CC2)n1 | -8 | -2 | 61* | -1 | 26
COC(=O)[C@]12C[C@H](CC(=O)NCc3ccc(C)o3)C(=O)N(CCC3=CCCCC3)C1=C[C@H](C(C)C)O[C@@H]2C1CC1 | 5 | . | . | 0 | .
COC(=O)[C@]12C[C@H](CC(=O)NCc3cccc4ccccc34)C(=O)N(Cc3ccc4c(c3)OCO4)C1=C[C@H](C(C)C)O[C@@H]2C1CC1 | 12 | . | . | 3 | .
O=C(CSc1ccc(Cl)cc1)N1CCN(c2ncc(C(F)(F)F)cc2Cl)CC1 | 11 | 2 | 53* | 0 | 25
O=C(CCn1nnc(-c2cccs2)n1)N1CCOCC1 | -5 | . | . | 0 | .
Cc1ccc(NC(=O)N(Cc2ccc3c(c2)OCO3)Cc2cc3cc4c(cc3[nH]c2=O)OCCO4)cc1 | -14 | 0 | 75* | -4 | 26
CN(C)N=C1c2cc(S(=O)(=O)N3CCOCC3)ccc2-c2ccc(S(=O)(=O)N3CCOCC3)cc21 | -1 | 4 | 50* | -1 | 25
COc1ccc(-c2cc3nc(-c4ccccc4)cc(N4CCC5(CC4)OCCO5)n3n2)cc1 | -96 | -28 | 52* | -42 | 10
COc1ccc(Cn2cc(COC(=O)Nc3ccc(F)cc3)nn2)cc1 | 3 | . | . | -1 | .
Cc1ccc(S(=O)(=O)N(C)C)cc1-n1c(SCC(=O)Nc2ccccc2)nc2ccccc2c1=O | 4 | 1 | 52* | 5 | 32
COC(=O)C1CN(C2CCCC2)CCS(=O)(=O)N1Cc1cn(Cc2ccccc2)nn1 (configuration not stated) | 0 | . | . | -1 | .
CC(CCN1CCC(C(O)(c2ccccc2)c2ccccc2)CC1)Oc1ccccc1C#N (configuration not stated) | 1 | . | . | 3 | .
C/C(=N\Nc1ccccn1)c1ccc(S(=O)(=O)NCc2ccco2)cc1 | 0 | 3 | 54* | 1 | 40*
SMILES | ADAM10 inh | SENP1 FRET inh | FAS TE block | ADAM17 inh | FAS-TE conf
CN1CCN(c2ccc3c(c2)Oc2ccccc2CN(Cc2cn(Cc4cccc(C(F)(F)F)c4)nn2)S3(=O)=O)CC1 | 4 | . | . | 3 | .
O=C(CCNC(=O)c1ccc([N+](=O)[O-])cc1)NC1CCCCCC1 | -7 | 2 | 63* | -1 | 70*
Cc1ccc(C)c(S(=O)(=O)N2CCC(c3nc4c(nnn4Cc4ccc(F)cc4)c(=O)[nH]3)CC2)c1 | 9 | 2 | 15 | 8 | .
COc1ccc(/C=C/S(=O)(=O)NC2CCCC2)c(CNC(=O)OC(C)(C)C)c1 | 1 | . | . | 2 | .
COc1ccc2[nH]c(=O)c(CN(Cc3cccs3)C(=S)Nc3cccc(C)c3)cc2c1 | -39 | 1 | 72* | -9 | 7
COCCNC(=S)Nc1ccc(N2CCOCC2)c(S(=O)(=O)Nc2ccccc2OC)c1 | 3 | 2 | 1 | 1 | .
CCCCNC(=S)N(C)/N=C/c1ccc2c(c1)OCO2 | 0 | -1 | 53* | 4 | 43
CN(Cc1ccccc1)C(=O)COC(=O)c1cc(Cl)nc(Cl)c1 | -5 | 3 | 51* | -4 | 64*
Cc1c(Cl)c([N+](=O)[O-])nn1CC(=O)N1CCCC1 | 1 | 1 | -8 | -2 | .
Cc1cc(C)c(C#N)c(SCC(=O)c2ccc(Cl)cc2Cl)n1 | 9 | -26 | 72* | -1 | 37*
COc1ccc2c(c1)CNC2CS(=O)(=O)NCCc1ccccc1 (configuration not stated) | -83 | . | . | -21 | .
C[C@@H]1C(c2cccc(Cl)c2)=NN(c2ccccc2)[C@H]1C(=O)N1CCOC1=O | -149 | -64 | 18 | -38 | .
COc1ccc(S(=O)(=O)N(C(=O)c2ccco2)c2cc3sc(=O)oc3c3ccccc23)cc1 | 10 | 6 | 90* | 3 | 33
COC(=O)[C@]12C[C@H](CC(=O)N3CCCC3)C(=O)N(Cc3ccco3)C1=C[C@H](C(C)(C)C)O[C@@H]2C | 1 | . | . | -1 | .
COc1cccc(-n2c(CN3CCN(c4ccccn4)CC3)nc3ccc([N+](=O)[O-])cc3c2=O)c1 | 5 | 1 | 81* | 5 | 81*
Cc1cc(Cl)ccc1NC(=O)CCC(=O)N/N=C/c1cc([N+](=O)[O-])ccc1O | 0 | 2 | 55* | -3 | 70*

Source: PubChem (several laboratories)
